Experimental data: ChEMBL document CHEMBL2311469, “Development of new cathepsin B inhibitors: combining bioisosteric replacements and structure-based design to explore the structure-activity relationships of nitroxoline derivatives” (J Med Chem, 2013)
Each block holds one molecule with its values, some of them ahead of it. The source made the active and inactive calls. The rule behind the calls is not given here.

How the values were obtained:
Cathepsin B [1] = biological target: T1, Cathepsin B (Homo sapiens, UniProt P07858); test: Noncompetitive inhibition of human recombinant cathepsin B exopeptidase activity using Abz-Gly-Ile-Val-Arg-Ala-Lys(Dnp)-OH substrate
Procedure, shortened: (§1)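 Human recombinant catB, preactivated 5 min at 37 °C in assay buffer containing 0.1% PEG 8000, 5 mM DTT and 1.5 mM EDTA. […] Exopeptidase: 60 mM acetate pH 5.0, Abz-GIVRAK(Dnp)-OH 1/3/6 μM (Km 6.3 μM). Inhibitor 0–200 μM, 5% DMSO, 37 °C, fluorescence rate; two runs in duplicate.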

Cathepsin B [2] = biological target: T1, Cathepsin B; test: Uncompetitive inhibition of human recombinant […] assessed as inhibition constant for enzyme-substrate-inhibitor complex
Cathepsin B [3] = biological target: T1, Cathepsin B; test: Mixed inhibition of human recombinant cathepsin B endopeptidase activity using Z-Arg-Arg-AMC substrate assessed as inhibition constant for enzyme-substrate-inhibitor complex
Cathepsin B [4] = biological target: T1, Cathepsin B; test: Mixed inhibition of human recombinant cathepsin B […] assessed as inhibition constant for enzyme-inhibitor complex
Cathepsin B [5] = biological target: T1, Cathepsin B; test: Mixed inhibition of human recombinant cathepsin B exopeptidase activity using Abz-Gly-Ile-Val-Arg-Ala-Lys(Dnp)-OH substrate assessed as inhibition constant for enzyme-substrate-inhibitor complex
Procedure, shortened: (§2)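 Recombinant human catB was preactivated for 5 min at 37 °C in 60 mM acetate pH 5.0 with 0.1% PEG 8000, 5 mM DTT and 1.5 mM EDTA. Abz-GIVRAK(Dnp)-OH was used at 1, 3 and 6 μM (Km 6.3 μM), with inhibitor at 0–200 μM (seven levels) and 5% DMSO. […] Run twice, each in duplicate.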

Cathepsin B [6] = biological target: T1, Cathepsin B; test: Mixed inhibition of human recombinant cathepsin B exopeptidase activity using Abz-Gly-Ile-Val-Arg-Ala-Lys(Dnp)-OH substrate assessed as inhibition constant for enzyme-inhibitor complex; procedure, shortened: as §2
Cathepsin B [7] = biological target: T1, Cathepsin B; test: Competitive inhibition of human recombinant cathepsin B exopeptidase activity using Abz-Gly-Ile-Val-Arg-Ala-Lys(Dnp)-OH substrate assessed as inhibition constant for enzyme-inhibitor complex; procedure, shortened: as §1
Cathepsin B [8] = biological target: T1, Cathepsin B; test: Inhibition of human recombinant cathepsin B exopeptidase activity using Abz-Gly-Ile-Val-Arg-Ala-Lys(Dnp)-OH substrate
Cathepsin B [9] = biological target: T1, Cathepsin B; test: Inhibition of human recombinant cathepsin B endopeptidase activity using Z-Arg-Arg-AMC substrate
MCF-10A [10] = test: Increase in proliferation of human MCF10A neoT cells expressing c-Ha-Ras oncogene at 2.5 uM measured at 15 mins interval up to 3 days; format: ADME, cell-based
Procedure, shortened: (§3)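 MCF-10A neoT cells, 7500 per well, monitored on the xCELLigence impedance system (cell index read every 15 min). After ~10 h, in log growth, 2.5 or 5 μM compound or 0.2% DMSO was added. Run for 72 h, with medium containing inhibitor renewed every 24 h.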

MCF-10A [11] = test: Increase in proliferation of human MCF10A neoT cells expressing c-Ha-Ras oncogene at 5 uM measured at 15 mins interval up to 3 days; format: ADME, cell-based; procedure, shortened: as §3
MCF-10A [12] = test: Cytotoxicity against human MCF10A neoT cells expressing c-Ha-Ras oncogene at 5 uM measured at 15 mins interval up to 3 days; format: cell-based; procedure, shortened: as §3
MCF-10A [13] = test: Cytotoxicity against human MCF10A neoT cells expressing c-Ha-Ras oncogene at 2.5 uM measured at 15 mins interval up to 3 days; format: cell-based; procedure, shortened: as §3
MCF-10A [14] = test: Inhibition of human MCF10A neoT cell invasion expressing c-Ha-Ras oncogene at 5 uM after 30 mins relative to DMSO-treated control; format: functional; settings: 72 h, in the assay text read “after 72 hrs” for “after 30 mins”
Procedure, shortened: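 xCELLigence CIM-16 invasion assay. Upper chamber coated with 5 mg/mL Matrigel; lower well coated with bovine fibronectin. Compound 5 μM or 0.05% DMSO in both chambers, equilibrated 30 min at 37 °C. Then 3 × 10^4 cells seeded in serum-free medium, cell index read every 15 min for 72 h. Invasion = cell index with compound / DMSO; mean ± SD, n = 4, two experiments.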

Homo sapiens [15] = species on record: Homo sapiens; test: Selectivity ratio of Ki for human liver cathepsin H to Ki for human recombinant cathepsin B
Homo sapiens [16] = species on record: Homo sapiens; test: Selectivity ratio of Ki for human recombinant cathepsin L to Ki for human recombinant cathepsin B
Procathepsin L = Procathepsin L (Homo sapiens, UniProt P07711); test: Competitive inhibition of human recombinant cathepsin L endopeptidase activity using Z-FR-AMC substrate expressed in Escherichia coli assessed as inhibition constant for enzyme-inhibitor complex
Procedure, shortened: (§4)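 Ki from rates at three substrate levels with inhibitor at 0, 20, 40, 60, 80, 100 and 200 μM. Enzymes were preactivated 5 min at 37 °C. CatL (recombinant, E. coli): 100 mM acetate pH 5.5, Z-Phe-Arg-AMC 0.5/1/4 μM. CatH (native, human liver): 100 mM phosphate pH 6.8, Arg-AMC 20/80/160 μM. Buffers held 0.1% PEG 8000, 5 mM DTT and 1.5 mM EDTA, plus 5% DMSO. Two runs in duplicate.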

Pro-cathepsin H [17] = biological target: T2, Pro-cathepsin H (Homo sapiens, UniProt P09668); test: Noncompetitive inhibition of human liver cathepsin H endopeptidase activity using R-AMC substrate assessed as inhibition constant for enzyme-substrate-inhibitor complex
T2 sequence (P09668 whole entry): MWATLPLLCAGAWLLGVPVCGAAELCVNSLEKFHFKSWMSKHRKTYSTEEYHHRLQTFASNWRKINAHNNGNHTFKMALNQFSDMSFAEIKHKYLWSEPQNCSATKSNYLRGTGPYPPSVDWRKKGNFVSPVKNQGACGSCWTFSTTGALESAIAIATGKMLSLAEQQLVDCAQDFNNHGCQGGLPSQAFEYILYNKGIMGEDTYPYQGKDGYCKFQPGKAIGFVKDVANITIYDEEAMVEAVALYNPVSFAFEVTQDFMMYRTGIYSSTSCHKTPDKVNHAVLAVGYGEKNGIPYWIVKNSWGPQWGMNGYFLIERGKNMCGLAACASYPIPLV
Procedure, shortened: (§5)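 Native catH isolated from human liver was preactivated for 5 min at 37 °C in 100 mM phosphate pH 6.8 with 0.1% PEG 8000, 5 mM DTT and 1.5 mM EDTA. Arg-AMC was used at 20, 80 and 160 μM, with inhibitor at 0–200 μM (seven levels) and 5% DMSO. […] Run twice in duplicate.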

Pro-cathepsin H [18] = biological target: T2, Pro-cathepsin H; test: Noncompetitive inhibition of human liver cathepsin H endopeptidase activity using R-AMC substrate assessed as inhibition constant for enzyme-inhibitor complex; procedure, shortened: as §5
Cathepsin B [19] = biological target: T1, Cathepsin B; settings: MCF10A neoT, 5 uM
Cathepsin B [20] = biological target: T1, Cathepsin B; settings: MCF10A neoT, 5 uM; remark: listed apart in the source
Pro-cathepsin H [21] = biological target: T2, Pro-cathepsin H; test: Uncompetitive inhibition of human liver cathepsin H endopeptidase activity using R-AMC substrate assessed as inhibition constant for enzyme-substrate-inhibitor complex; procedure, shortened: as §4

Procathepsin L, sequence (P07711 whole entry): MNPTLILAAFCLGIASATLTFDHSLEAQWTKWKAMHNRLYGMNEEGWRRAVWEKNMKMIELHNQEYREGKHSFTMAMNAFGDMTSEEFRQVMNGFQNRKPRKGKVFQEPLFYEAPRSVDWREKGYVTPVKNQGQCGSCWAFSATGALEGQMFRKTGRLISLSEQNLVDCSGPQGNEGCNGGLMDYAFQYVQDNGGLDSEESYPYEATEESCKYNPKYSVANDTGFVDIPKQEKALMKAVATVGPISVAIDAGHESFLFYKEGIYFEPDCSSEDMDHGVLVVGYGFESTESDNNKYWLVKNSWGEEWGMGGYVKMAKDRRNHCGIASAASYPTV

SMILES: CN(CCc1ccccc1)c1ccc([N+](=O)[O-])c2cccnc12
- Ki (Cathepsin B [1]): 350 µM
- Ki (Cathepsin B [2]): 175 µM

SMILES: O=[N+]([O-])c1ccc(NCc2ccccn2)c2ncccc12
- Ki (Cathepsin B [1]): 47 µM
- Ki (Cathepsin B [3]): 87 µM
- Ki (Cathepsin B [4]): 107 µM

SMILES: CCN(CC)C(=O)C1CCCN(c2ccc([N+](=O)[O-])c3cccnc23)C1 (racemic)
- Ki (Cathepsin B [5]): 36 µM
- Ki (Cathepsin B [6]): 105 µM
- Ki (Cathepsin B [3]): 117 µM
- Ki (Cathepsin B [4]): 155 µM

SMILES: CN(Cc1ccccc1)c1ccc([N+](=O)[O-])c2cccnc12
- Ki (Cathepsin B [7]): 196 µM
- Ki (Cathepsin B [3]): 137 µM
- Ki (Cathepsin B [4]): 242 µM

SMILES: CCOC(=O)C1CCN(c2ccc([N+](=O)[O-])c3cccnc23)CC1
- Ki (Cathepsin B [1]): 38 µM
- Ki (Cathepsin B [3]): 113 µM
- Ki (Cathepsin B [4]): 162 µM

- Ki (Cathepsin B [1]): 162 µM
- Ki (Cathepsin B [3]): 94 µM
- Ki (Cathepsin B [4]): 143 µM
SMILES: O=[N+]([O-])c1cc(CN2CCN(Cc3ccncc3)CC2)c(O)c2ncccc12

SMILES: CN(C)c1ccc([N+](=O)[O-])c2cccnc12
- inhibition (Cathepsin B [8]): inactive
- inhibition (Cathepsin B [9]): inactive

- Ratio Ki (Homo sapiens [15]): 24
- Ratio Ki (Homo sapiens [16]): 23
- Ki (Procathepsin L): 124 µM
- Ki (Pro-cathepsin H [17]): 129 µM
- Ki (Pro-cathepsin H [18]): 129 µM
- Ki (Cathepsin B [1]): 426 µM
- Ki (Cathepsin B [2]): 5 µM
- inhibition (Cathepsin B [19]): Active
- inhibition (Cathepsin B [20]): Active
SMILES: N#CCNCc1cc([N+](=O)[O-])c2cccnc2c1O
- Activity (MCF-10A [10]): 113%
- Activity (MCF-10A [11]): 117%
- Activity (MCF-10A [12]): Non-toxic
- Activity (MCF-10A [13]): Non-toxic
- inhibition at 5 µM (MCF-10A [14]): 80%

- Ki (Cathepsin B [1]): 172 µM
- Ki (Cathepsin B [3]): 76 µM
- Ki (Cathepsin B [4]): 126 µM
SMILES: CN(CC#N)Cc1cc([N+](=O)[O-])c2cccnc2c1O

- Ratio Ki (Homo sapiens [15]): 11
- Ratio Ki (Homo sapiens [16]): > 6
- Ki (Procathepsin L): 182 µM
- Ki (Pro-cathepsin H [21]): 354 µM
- Ki (Cathepsin B [1]): 212 µM
- Ki (Cathepsin B [2]): 32 µM
SMILES: Nc1c(Br)cc([N+](=O)[O-])c2ccccc12

SMILES: O=[N+]([O-])c1ccc(O)c2ccccc12
- inhibition (Cathepsin B [8]): inactive
- Ki (Cathepsin B [3]): 84 µM
- Ki (Cathepsin B [4]): 373 µM

- inhibition (Cathepsin B [9]): inactive
SMILES: O=S(=O)(O)c1ccc(O)c2ccccc12

- Ki (Cathepsin B [1]): 154 µM
- Ki (Cathepsin B [3]): 58 µM
- Ki (Cathepsin B [4]): 198 µM
SMILES: O=[N+]([O-])c1cc(CNCc2ccccc2)c(O)c2ncccc12

- inhibition (Cathepsin B [9]): inactive
SMILES: Nc1c(O)cc(S(=O)(=O)O)c2ccccc12

SMILES: O=[N+]([O-])c1cc([N+](=O)[O-])c2cccnc2c1O
- Ki (Cathepsin B [1]): 146 µM
- Ki (Cathepsin B [2]): 72 µM

SMILES: C#CCNc1ccc([N+](=O)[O-])c2cccnc12
- inhibition (Cathepsin B [8]): inactive
- inhibition (Cathepsin B [9]): inactive

SMILES: O=[N+]([O-])c1ccc(N2CCOCC2)c2ccccc12
- Ki (Cathepsin B [1]): 85 µM
- Ki (Cathepsin B [3]): 125 µM
- Ki (Cathepsin B [4]): 289 µM
